Active and inactive are the calls of the source. The rule behind the calls is not given here.
How the values were obtained:
[1] = biological target: T1, Tyrosine-protein phosphatase non-receptor type 1 (Homo sapiens, UniProt P18031); assay: Competitive inhibition of GST-tagged human recombinant PTP1B expressed in Escherichia coli TB1 using p-nitrophenylphosphate as substrate by Line-Weaver Burk plot
T1 sequence (P18031 whole entry): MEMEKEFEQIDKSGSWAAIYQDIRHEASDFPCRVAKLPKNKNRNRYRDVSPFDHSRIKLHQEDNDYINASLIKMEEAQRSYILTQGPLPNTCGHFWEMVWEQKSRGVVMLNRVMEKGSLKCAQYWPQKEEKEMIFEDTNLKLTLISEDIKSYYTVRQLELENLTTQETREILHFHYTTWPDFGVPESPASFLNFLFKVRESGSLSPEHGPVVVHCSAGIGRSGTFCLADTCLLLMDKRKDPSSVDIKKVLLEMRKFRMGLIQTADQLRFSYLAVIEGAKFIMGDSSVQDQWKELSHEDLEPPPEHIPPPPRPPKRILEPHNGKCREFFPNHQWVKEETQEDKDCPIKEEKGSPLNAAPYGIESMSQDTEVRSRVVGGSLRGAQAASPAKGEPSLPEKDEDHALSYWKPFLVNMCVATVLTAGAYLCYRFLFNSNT
How it was run: (§1)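 Human enzymes were expressed in E. coli TB1 as GST fusions and purified on glutathione-Sepharose. GST was removed by thrombin (3 h, 37 °C), followed by gel filtration. Assays ran at 37 °C in pH 7.0 buffer (0.075 M β,β-dimethylglutarate, 1 mM EDTA, 5 mM DTT) with p-nitrophenylphosphate, read at 400 nm. Initial rates were measured in triplicate at differing substrate and inhibitor levels, and apparent Km was plotted against inhibitor concentration to give Ki.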

[2] = biological target: T2, Low molecular weight phosphotyrosine protein phosphatase (Homo sapiens, UniProt P24666); assay: Competitive inhibition of GST-tagged human recombinant LMW-PTP IF1 expressed in Escherichia coli TB1 using p-nitrophenylphosphate as substrate by Line-Weaver Burk plot; how it was run: as §1
T2 sequence (P24666 whole entry): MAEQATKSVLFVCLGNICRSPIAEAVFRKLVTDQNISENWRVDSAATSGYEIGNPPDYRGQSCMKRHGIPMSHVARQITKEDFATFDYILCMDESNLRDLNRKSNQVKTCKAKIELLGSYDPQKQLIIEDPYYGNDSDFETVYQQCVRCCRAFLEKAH

[3] = biological target: T2, Low molecular weight phosphotyrosine protein phosphatase; assay: Competitive inhibition of GST-tagged human recombinant LMW-PTP IF2 expressed in Escherichia coli TB1 using p-nitrophenylphosphate as substrate by Line-Weaver Burk plot; how it was run: as §1
[4] = biological target: T3, Tyrosine-protein phosphatase non-receptor type 2 (Homo sapiens, UniProt P17706); assay: Competitive inhibition of human recombinant TCPTP using p-nitrophenylphosphate as substrate by Line-Weaver Burk plot
T3 sequence (P17706 whole entry): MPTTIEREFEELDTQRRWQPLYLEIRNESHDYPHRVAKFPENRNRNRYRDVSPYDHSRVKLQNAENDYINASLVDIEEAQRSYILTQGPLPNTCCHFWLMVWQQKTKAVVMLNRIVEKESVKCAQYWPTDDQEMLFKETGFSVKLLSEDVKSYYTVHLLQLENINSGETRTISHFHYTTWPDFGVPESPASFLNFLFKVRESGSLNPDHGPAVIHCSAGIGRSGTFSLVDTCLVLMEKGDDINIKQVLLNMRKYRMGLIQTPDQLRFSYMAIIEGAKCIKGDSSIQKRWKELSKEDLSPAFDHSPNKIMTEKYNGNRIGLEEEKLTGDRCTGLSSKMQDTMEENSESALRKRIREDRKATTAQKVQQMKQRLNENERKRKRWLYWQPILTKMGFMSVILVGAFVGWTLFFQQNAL

Homo sapiens [5] = species on record: Homo sapiens; assay: Selectivity ratio of IC50 for human recombinant LMW-PTP IF2 to IC50 for human recombinant LMW-PTP IF1
How it was run: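 Recombinant human LMW-PTP IF1 and IF2 (GST cleaved off) were assayed at 37 °C in pH 7.0 β,β-dimethylglutarate/EDTA/DTT buffer. Fixed p-nitrophenylphosphate equal to each isoform's Km was used, with p-nitrophenolate read at 400 nm. IC50 came from fitting vi/v0 against inhibitor concentration to a four-parameter equation. The ratio is IF2 IC50 over IF1 IC50.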

Homo sapiens [6] = species on record: Homo sapiens; assay: Selectivity ratio of IC50 for human recombinant TCPTP to IC50 for human recombinant PTP1B
How it was run: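 IC50 values were from initial p-nitrophenylphosphate hydrolysis (400 nm) in pH 7.0 β,β-dimethylglutarate/EDTA/DTT buffer, fitted to a four-parameter equation. PTP1B (recombinant human, GST cleaved) was assayed at 37 °C with substrate at its Km. Commercial recombinant TC-PTP (0.02 µg) was assayed with 2.8 mM p-nitrophenylphosphate, stopped with KOH. The ratio is TC-PTP IC50 over PTP1B IC50.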

C2C12 = assay: Cytotoxicity against mouse C2C12 cells at 25 uM after 2 hrs by MTT assay; format: cell-based; conditions: c2c12, 2 h
How it was run: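 C2C12 myoblasts were differentiated 4 days in DMEM/2% horse serum, then serum-starved 20 h. Compounds at 25 µM final (DMSO vehicle) were given for 2 h. MTT was added at 0.5 mg/ml final, 37 °C for 2 h. Cells were lysed in DMSO and formazan read at 570 nm, expressed as % of DMSO control, mean ± SE of three replicates.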

[7] = biological target: T4, Tyrosine-protein phosphatase non-receptor type 1 (Mus musculus) (UniProt P35821); assay: Inhibition of PTP1B in mouse C2C12 cells assessed as increase in insulin receptor beta tyrosine phosphorylation at 25 uM; format: cell-based
T4 sequence (whole entry): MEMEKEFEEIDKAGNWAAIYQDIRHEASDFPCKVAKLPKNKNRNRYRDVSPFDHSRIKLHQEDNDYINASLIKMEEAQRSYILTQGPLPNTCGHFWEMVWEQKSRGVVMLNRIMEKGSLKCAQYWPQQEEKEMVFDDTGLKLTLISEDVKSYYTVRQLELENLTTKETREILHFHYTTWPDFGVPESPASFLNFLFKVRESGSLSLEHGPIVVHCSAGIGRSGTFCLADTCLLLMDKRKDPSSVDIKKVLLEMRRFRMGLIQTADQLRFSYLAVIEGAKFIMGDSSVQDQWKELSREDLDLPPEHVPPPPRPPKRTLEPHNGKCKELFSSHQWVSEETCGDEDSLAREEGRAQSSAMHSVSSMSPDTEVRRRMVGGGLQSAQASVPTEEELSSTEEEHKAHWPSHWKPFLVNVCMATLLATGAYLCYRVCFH
How it was run: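 Differentiated, 20 h serum-starved C2C12 myotubes were exposed to 25 µM compound (1.2% DMSO) for 90 min at 37 °C. Insulin 10 nM for 30 min served as positive control. Lysates in SDS sample buffer were run on SDS-PAGE and western blotted for phospho-IRβ, normalized to actin, in at least three experiments.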

[8] = biological target: T4, Tyrosine-protein phosphatase non-receptor type 1 (Mus musculus); assay: Inhibition of PTP1B in mouse C2C12 cells assessed as increase in intracellular 2-deoxyglucose uptake using [3H]glucose as substrate at 25 uM after 90 mins by scintillation counting; format: cell-based
How it was run: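 C2C12 myotubes were differentiated and serum-starved 20 h, then treated 90 min with 25 µM compound (1.2% DMSO). Insulin 10 nM for 30 min was the positive control. 0.1 µCi 2-deoxy-D-[3H]glucose in Ringer–Hepes was taken up 15 min at 37 °C. Cells were washed with cold PBS, lysed in 0.2 M NaOH and counted by scintillation, normalized to protein. Mean ± SE of three replicates.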

IC50 [1]	IC50 [2]	IC50 [3]	IC50 [4]	Ratio IC50 (Homo sapiens [5])	Ratio IC50 (Homo sapiens [6])	inhibition [7]	inhibition [8]	Ki [1]	SMILES	Activity (C2C12)
2.2 µM	7.3 µM	33.2 µM	15.6 µM	> 3	7.1	–	–	–	O=C(O)c1ccc(CN2C(=O)/C(=C/c3ccc(Oc4ccccc4)cc3)S/C2=N\c2ccc(C(F)(F)F)cc2)cc1	Non-toxic
2.5 µM	11.2 µM	18 µM	7.1 µM	–	> 2	Active	inactive	–	COc1ccc(/N=C2\S/C(=C\c3ccc(Oc4ccccc4)cc3)C(=O)N2Cc2ccc(C(=O)O)cc2)cc1	Non-toxic
10.4 µM	13.7 µM	> 150 µM	20.6 µM	> 3	2	–	Active	–	O=C(O)c1ccc(CN2C(=O)/C(=C/c3cccc(Oc4ccccc4)c3)S/C2=N\c2ccc(C(F)(F)F)cc2)cc1	Non-toxic
1.4 µM	4 µM	25.4 µM	2.2 µM	> 3	> 2	Active	Active	1.2 µM	O=C(O)c1ccc(CN2C(=O)/C(=C/c3ccc(OCc4ccccc4)cc3)S/C2=N\c2ccc(C(F)(F)F)cc2)cc1	Non-toxic
9 µM	11.6 µM	11.7 µM	27 µM	–	> 2	–	–	–	COc1ccc(/N=C2\S/C(=C\c3ccc4ccccc4c3)C(=O)N2Cc2ccc(C(=O)O)cc2)cc1	Non-toxic
2.4 µM	5.8 µM	15.2 µM	20.2 µM	> 3	> 2	Active	Active	–	O=C(O)c1ccc(CN2C(=O)/C(=C/c3ccc4ccccc4c3)S/C2=N\c2ccc(C(F)(F)F)cc2)cc1	Non-toxic
5.1 µM	9.6 µM	17.5 µM	11.6 µM	> 3	> 2	Active	inactive	–	COc1ccc(/N=C2\S/C(=C\c3cccc(OCc4ccccc4)c3)C(=O)N2Cc2ccc(C(=O)O)cc2)cc1	Non-toxic
5.6 µM	12 µM	> 150 µM	> 100 µM	> 3	> 2	Active	Active	–	O=C(O)c1ccc(CN2C(=O)/C(=C/c3cccc(OCc4ccccc4)c3)S/C2=N\c2ccc(C(F)(F)F)cc2)cc1	Non-toxic
3 µM	6.4 µM	9.1 µM	9.5 µM	1.4	> 2	inactive	inactive	–	COc1ccc(/N=C2\S/C(=C\c3ccc(OCc4ccccc4)cc3)C(=O)N2Cc2ccc(C(=O)O)cc2)cc1	Non-toxic
10.9 µM	12 µM	21.8 µM	20.5 µM	> 3	> 2	Active	inactive	–	COc1ccc(/N=C2\S/C(=C\c3cccc(Oc4ccccc4)c3)C(=O)N2Cc2ccc(C(=O)O)cc2)cc1	Non-toxic

— ChEMBL document CHEMBL2010756, “New 4-[(5-arylidene-2-arylimino-4-oxo-3-thiazolidinyl)methyl]benzoic acids active as protein tyrosine phosphatase inhibitors endowed with insulinomimetic effect on mouse C2C12 skeletal muscle cells” (Eur J Med Chem, 2012)
